# Measured values: publication PMC2795045 (Chemico-biological interactions, 2010)
# Where two headings read alike, the source gives them in different places.
# What was measured:
# [1] = system: CYP1A; experiment: CYP1A activity; type: cell-based, Xenopus laevis; details: Xenopus laevis
# [2] = system: XLK-WG cells; experiment: CYP1A activity; type: cell-based, Xenopus laevis; details: XLK-WG cells, at the concentration of maximum response
# [3] = system: CYP1A1; experiment: CYP1A1 mRNA induction in Hepa1c1c7 cells by quantitative RT-PCR; type: cell-based, mouse; details: mouse, EC50 for CYP1A1 mRNA induction, 3 hours exposure, qRT-PCR, ± SE
# [4] = system: Hepa1c1c7 cells; experiment: as above; type: cell-based, mouse; details: read-out: EC50 for CYP1A1 mRNA induction, 3 hours exposure, qRT-PCR, ± SE
# [5] = system: CYP1A7 (Xl.1220) mRNA; experiment: Affymetrix expression microarray of XLK-WG cells; type: cell-based, Xenopus laevis; details: Xenopus laevis
# [6] = system: XLK-WG cells; experiment: Affymetrix expression microarray of XLK-WG cells; type: cell-based, Xenopus laevis; details: for Genes altered ≥ 2-fold: Induced / Genes altered ≥ 2-fold: Repressed / Genes altered (p ≤ 0.01): Induced / Genes altered (p ≤ 0.01): Repressed: 3 hours, number of genes; for Genes altered (p ≤ 0.01): Induced / Genes altered (p ≤ 0.01): Repressed: no two-fold cutoff; for fold induction at 0.1 µM: Xenopus laevis, 3 h
# [7] = system: CYP1A6 (Xl.1692) mRNA; experiment: Affymetrix expression microarray of XLK-WG cells; type: cell-based, Xenopus laevis; details: Xenopus laevis
# [8] = system: XLK-WG cells; experiment: CYP1A6/CYP1A7 mRNA induction in XLK-WG cells by quantitative RT-PCR; type: cell-based, Xenopus laevis
# [9] = system: Hepa1c1c7 cells; experiment: CYP1A activity; type: cell-based, mouse; details: for maximum EROD activity in Hepa1c1c7 cells relative to XLK-WG cells / maximum EROD activity induced: 3 hour treatment; for maximum EROD activity induced: ± SE
# [10] = system: CYP1A7 (Xl.1220) mRNA; experiment: qRT-PCR of selected altered transcripts in XLK-WG cells; type: cell-based, Xenopus laevis; details: Xenopus laevis
# [11] = system: XLK-WG cells; experiment: as above; type: cell-based, Xenopus laevis; details: XLK-WG cells, relative to vehicle-treated control; for Xl.14954 (similar to voltage-gated potassium channel subunit MiRP4.1) fold induction, qRT-PCR: table row r10; for Xl.14954 fold induction, qRT-PCR: table row r16
# [12] = system: CYP1A6 (Xl.1692) mRNA; experiment: as above; type: cell-based, Xenopus laevis; details: Xenopus laevis
# [13] = system: XLK-WG cells; experiment: Semi-quantitative RT-PCR of AHR pathway transcripts in XLK-WG cells; type: cell-based, Xenopus laevis; details: 100 nM TCDD, 24 hours
# Method in brief: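 XLK-WG cells were kept in the dark at 29 °C and 5% CO2 in RPMI-1640 with 20% FBS, then grown to near confluence. They were exposed for 24 h to 100 nM TCDD or DMSO vehicle (0.25% final). Total RNA was column-extracted, and RT-PCR covered CYP1A6, CYP1A7, AHR1α, AHR1β, ARNT1 and ARNT2. Cycling was 95 °C/1 min; 43 cycles of […], 50 °C/30 sec, 72 °C/60 sec; then 72 °C/7 min. A no-RT control was included.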
# [14] = system: CYP1A; experiment: CYP1A activity; type: cell-based, mouse; details: mouse
# [15] = read-out: Hypothetical protein MCG81225 (similar to Zn-finger protein 410; Xl.16594) fold induction, Microarray
smiles,measurement,setting,value
"O=Cc1c2[nH]c3ccccc3c2cc2[nH]c3ccccc3c12 [FICZ, 6-formylindolo[3,2-b]carbazole]",EC50,"[1]; EC50 of induced CYP1A activity (EROD), XLK-WG cells, 3 hour exposure, ± SE",0.56 ± 0.15 nM
same,rise of induced CYP1A activity with 24 hours versus 3 hour exposure,[2],more than 20 fold
same,EC50,[3],~0.06 nM
same,EC50,[4],0.07 ± 0.02 nM
same,fold induction at 0.1 µM,[5],16.1
same,number of transcripts with altered expression in excess of TCDD,"[6]; XLK-WG cells, 100 nM",105
same,Genes altered ≥ 2-fold: Induced,"[6]; XLK-WG cells, 100 nM",24
same,Genes altered ≥ 2-fold: Repressed,"[6]; XLK-WG cells, 100 nM",2
same,Genes altered (p ≤ 0.01): Induced,"[6]; XLK-WG cells, 100 nM",113
same,Genes altered (p ≤ 0.01): Repressed,"[6]; XLK-WG cells, 100 nM",35
same,fold induction at 0.1 µM,[6]; [15],1.3
same,fold induction at 0.1 µM,"[6]; read-out: KCNE5.1: voltage-gated potassium channel subunit MiRP4.1 (Xl.16370) fold induction, Microarray",2
same,fold induction at 0.1 µM,"[6]; read-out: MGC52735:similar to gap-jct protein alpha-7 (Xl.3337) fold induction, Microarray",5.2
same,fold induction at 0.1 µM,"[6]; read-out: MGC85390 (Xl.23887; similar to RAB 40B, RAS oncogene family) fold induction, Microarray",2.1
same,fold induction at 0.1 µM,"[6]; read-out: Peripheral Myelin protein 22 (Xl.11939/Xl.14729) fold induction, Microarray",2.2
same,fold induction at 0.1 µM,"[6]; read-out: SYNE 1 (Xl. 14119) fold induction, Microarray",6.7
same,fold induction at 0.1 µM,"[6]; read-out: Xl.13754 (similar to C219-reactive peptide) fold induction, Microarray",3.1
same,fold induction at 0.1 µM,"[6]; read-out: Xl.14584 (similar to gastrula-specific protein kinase) fold induction, Microarray",2.9
same,fold induction at 0.1 µM,"[6]; read-out: Xl.14954 (similar to voltage-gated potassium channel subunit MiRP4.1) fold induction, Microarray",3.1
same,fold induction at 0.1 µM,"[6]; read-out: Xl.14954 fold induction, Microarray",2.1
same,fold induction at 0.1 µM,"[6]; read-out: Xl.25142 fold induction, Microarray",2.1
same,fold induction at 0.1 µM,"[6]; read-out: Xl.7783 fold induction, Microarray",5.9
same,fold induction at 0.1 µM,[7],2.1
same,CYP1A6/7 mRNA quantities after 3 hours exposure relative to 24 hours exposure,[8],up to 5 fold
same,CYP1A7 mRNA induction after 3 hours relative to after 24 hours,[8]; highest dosage of FICZ,5 fold
same,maximum EROD activity in Hepa1c1c7 cells relative to XLK-WG cells,[9],~ 20 fold
same,EROD EC50 after 24 hours relative to EC50 after 3 hours,[9]; Hepa1c1c7 cells,~ 50 fold
same,maximum EROD activity induced,[9]; Hepa1c1c7 cells,8.83 ± 2.72 pmol • mg protein^−1 • min^−1
same,fold induction,[10],412
same,"Hyaluronidase 2 (Xl.6247/Xl.16152) fold induction, qRT-PCR",[11],2.7 fold
same,"Hypothetical protein MCG81225 (similar to Zn-finger protein 410; Xl.16594) fold induction, qRT-PCR",[11],3.5 fold
same,"KCNE5.1: voltage-gated potassium channel subunit MiRP4.1 (Xl.16370) fold induction, qRT-PCR",[11],1.6 fold
same,"MGC52735:similar to gap-jct protein alpha-7 (Xl.3337) fold induction, qRT-PCR",[11],304 fold
same,"Peripheral Myelin protein 22 (Xl.11939/Xl.14729) fold induction, qRT-PCR",[11],1.0 fold
same,"SYNE 1 (Xl. 14119) fold induction, qRT-PCR",[11],106 fold
same,"Xl.13754 (similar to C219-reactive peptide) fold induction, qRT-PCR",[11],4.6 fold
same,"Xl.14584 (similar to gastrula-specific protein kinase) fold induction, qRT-PCR",[11],10.6 fold
same,"Xl.25142 fold induction, qRT-PCR",[11],1.8 fold
same,"Xl.7783 fold induction, qRT-PCR",[11],4.3 fold
same,"Xl.14954 (similar to voltage-gated potassium channel subunit MiRP4.1) fold induction, qRT-PCR",[11],9.5 fold
same,"Xl.14954 fold induction, qRT-PCR",[11],1.9 fold
same,fold induction,[12],455
"Clc1cc2c(cc1Cl)Oc1cc(Cl)c(Cl)cc1O2 [TCDD, 2,3,7,8-tetrachlorodibenzo-p-dioxin]","CYP1A6 and CYP1A7 mRNA expression, semi-quantitative RT-PCR",[13],up regulation of CYP1A6 and CYP1A7 mRNAs
same,EC50 at 3 h,[1],10.5 ± 3.17 nM
same,EC50 at 24 h,[1],≥ 95 nM
same,rise of induced CYP1A activity with 24 hours versus 3 hour exposure,[2],more than 20 fold
same,EC50 at 3 h,[3],~0.06 nM
same,EC50,[4],0.05 ± 0.02 nM
same,"fold induction at 3 h, 0.1 µM",[5],6.7
same,Genes altered ≥ 2-fold: Induced,"[6]; XLK-WG cells, 100 nM",3
same,Genes altered ≥ 2-fold: Repressed,"[6]; XLK-WG cells, 100 nM",1
same,Genes altered (p ≤ 0.01): Induced,"[6]; XLK-WG cells, 100 nM",31
same,Genes altered (p ≤ 0.01): Repressed,"[6]; XLK-WG cells, 100 nM",12
same,fold induction at 0.1 µM,[6]; [15],1.3
same,"fold induction at 3 h, 0.1 µM",[7],1.7
same,maximum EROD activity in Hepa1c1c7 cells relative to XLK-WG cells,[9],~ 40 fold
same,maximum EROD activity induced,[9]; Hepa1c1c7 cells,13.41 ± 4.61 pmol • mg protein^−1 • min^−1
same,EC50 at 3 h,[14],0.03 ± 0.01 nM
same,EC50 at 24 h,[14],0.01 ± 0.002 nM
same,"fold induction at 3 h, 100 nM",[10],320
same,"Hyaluronidase 2 (Xl.6247/Xl.16152) fold induction, qRT-PCR",[11],1.6 fold
same,"Hypothetical protein MCG81225 (similar to Zn-finger protein 410; Xl.16594) fold induction, qRT-PCR",[11],3.2 fold
same,"KCNE5.1: voltage-gated potassium channel subunit MiRP4.1 (Xl.16370) fold induction, qRT-PCR",[11],2.0 fold
same,"MGC52735:similar to gap-jct protein alpha-7 (Xl.3337) fold induction, qRT-PCR",[11],69.1 fold
same,"MGC85390 (Xl.23887; similar to RAB 40B, RAS oncogene family) fold induction, qRT-PCR",[11],2.0 fold
same,"Peripheral Myelin protein 22 (Xl.11939/Xl.14729) fold induction, qRT-PCR",[11],1.1 fold
same,"SYNE 1 (Xl. 14119) fold induction, qRT-PCR",[11],8.4 fold
same,"Xl.13754 (similar to C219-reactive peptide) fold induction, qRT-PCR",[11],2.2 fold
same,"Xl.14584 (similar to gastrula-specific protein kinase) fold induction, qRT-PCR",[11],10.1 fold
same,"Xl.25142 fold induction, qRT-PCR",[11],0.9 fold
same,"Xl.7783 fold induction, qRT-PCR",[11],2.0 fold
same,"Xl.14954 (similar to voltage-gated potassium channel subunit MiRP4.1) fold induction, qRT-PCR",[11],6.6 fold
same,"Xl.14954 fold induction, qRT-PCR",[11],3.0 fold
same,"fold induction at 3 h, 100 nM",[12],427
